Consider 23 compounds from ChEMBL document CHEMBL3351897, “Trimethoxybenzanilide-based P-glycoprotein modulators: an interesting case of lipophilicity tuning by intramolecular hydrogen bonding” (J Med Chem, 2014).

Data set [1] is described as follows: Solubility after 30 mins by turbidimetric solubility assay. The data set is classed as physicochemical. Summed up: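 Serial dilutions from a 1 mM DMSO stock added to 100 mM PBS pH 7.4, giving 1% final DMSO and a final range of 1–500 […], three replicates per concentration. After 30 min, absorbance read at 500, 550, 600, 650 and 700 nm.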
For data set [2], the target named is T1, ATP-dependent translocase ABCB1 (Homo sapiens, UniProt P08183). The data set can be described thus: Inhibition of MDR1 (unknown origin) expressed in MDCK cells after 30 mins by Calcein-AM assay. The data set is classed as cell-based.
T1 sequence (P08183 whole entry): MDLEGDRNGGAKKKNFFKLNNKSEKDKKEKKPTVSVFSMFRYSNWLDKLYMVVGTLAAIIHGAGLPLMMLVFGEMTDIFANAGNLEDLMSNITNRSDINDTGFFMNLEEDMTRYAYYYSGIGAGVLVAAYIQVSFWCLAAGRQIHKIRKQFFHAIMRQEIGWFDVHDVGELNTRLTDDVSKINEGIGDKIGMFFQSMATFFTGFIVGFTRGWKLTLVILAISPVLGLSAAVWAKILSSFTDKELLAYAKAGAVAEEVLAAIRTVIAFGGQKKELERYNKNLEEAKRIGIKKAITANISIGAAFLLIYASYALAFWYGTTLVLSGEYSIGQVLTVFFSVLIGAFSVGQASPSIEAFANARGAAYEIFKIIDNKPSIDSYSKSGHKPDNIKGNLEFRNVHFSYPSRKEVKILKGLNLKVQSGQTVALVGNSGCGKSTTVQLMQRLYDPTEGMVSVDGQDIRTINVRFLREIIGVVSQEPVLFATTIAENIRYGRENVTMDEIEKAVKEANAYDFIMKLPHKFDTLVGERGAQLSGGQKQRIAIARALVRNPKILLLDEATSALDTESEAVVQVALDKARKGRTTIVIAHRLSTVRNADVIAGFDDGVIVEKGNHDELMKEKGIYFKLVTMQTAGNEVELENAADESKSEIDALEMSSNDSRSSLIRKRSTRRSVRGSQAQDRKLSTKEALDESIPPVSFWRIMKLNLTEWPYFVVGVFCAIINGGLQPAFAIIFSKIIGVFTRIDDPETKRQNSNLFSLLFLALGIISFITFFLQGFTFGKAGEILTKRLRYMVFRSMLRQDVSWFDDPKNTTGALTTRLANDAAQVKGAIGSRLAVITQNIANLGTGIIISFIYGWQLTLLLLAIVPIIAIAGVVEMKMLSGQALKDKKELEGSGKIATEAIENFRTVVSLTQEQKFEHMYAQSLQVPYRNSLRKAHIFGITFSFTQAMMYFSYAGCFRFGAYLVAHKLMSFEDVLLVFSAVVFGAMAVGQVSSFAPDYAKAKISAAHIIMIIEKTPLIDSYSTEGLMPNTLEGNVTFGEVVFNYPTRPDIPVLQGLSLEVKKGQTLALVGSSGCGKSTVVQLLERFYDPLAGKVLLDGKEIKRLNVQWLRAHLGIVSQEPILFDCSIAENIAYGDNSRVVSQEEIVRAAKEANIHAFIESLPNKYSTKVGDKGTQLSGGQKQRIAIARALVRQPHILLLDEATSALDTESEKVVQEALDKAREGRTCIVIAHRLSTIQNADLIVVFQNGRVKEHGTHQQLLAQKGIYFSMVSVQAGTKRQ
Data set [3] can be described thus: Lipophilicity, logD of the compound at pH 7.4. The data set is classed as physicochemical. The following applies: buffer. Summed up:
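Octanol/PBS pH 7.4 partitioning, with chemiluminescent nitrogen detection as the read-out; carried out by an outside contractor.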

Data set [4] in a line: Partition coefficient, logK of the compound using methanol/pH 7.4 phosphate buffer by RP-chromatography. The data set is classed as physicochemical. In outline:
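Isocratic RP-HPLC on a C18 column (300SB, 4.6 × 250 mm, 5 μm) at 1 mL/min with UV detection at 230 and 254 nm. Eluent methanol/PBS pH 7.4 70:30. Samples 0.1 mg/mL in 10% DMSO/90% methanol. Dead time taken from D2O. Log k′ = log[(tr − t0)/t0], using the mean of three injections.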

Data set [5] addresses T1, ATP-dependent translocase ABCB1. Put plainly: Inhibition of MDR1 (unknown origin) expressed in MDCK cells after 2 hrs by bioluminescent ATP assay. The data set is classed as cell-based. Summed up: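 MDCK-MDR1 cells seeded at 2 × 10⁴ cells/well and incubated overnight at 37 °C, 5% CO₂, then exposed to test compounds (1, 10, 50, 100 μM) in complete medium for 2 h. Cells lysed, luciferase/D-luciferin substrate added, dark-adapted 10 min, and luminescence read as a measure of cellular ATP. Untreated cells served as control.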

Data set [6] has the same target. Put plainly: Inhibition of MDR1 in human MCF7/ADR cells assessed as potentiation of doxorubicin-induced antiproliferative activity at 1 to 25 uM after 72 hrs by MTT assay. The data set is classed as cell-based. The settings on record: nci/adr-res. In outline: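 MCF7adr cells, grown in RPMI 1640 with 10% FBS, seeded at 25000/well. Next day, compound added at 1, 10 or 25 μM for 24 h. Medium then replaced and the same concentration given with doxorubicin 10 μM for 48 h. MTT 0.5 mg/mL for 3–4 h at 37 °C, formazan dissolved in DMSO/EtOH 1:1, absorbance read at 570 and 630 nm.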

A short description of data set [7]: Efflux ratio, ratio of permeability from basolateral to apical side over apical to basolateral side in human Caco2 cells by UV spectroscopy. The data set is classed as ADME, cell-based. The settings on record: Caco-2. In outline: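 Caco-2 monolayers grown 21 days, then equilibrated twice in HBSS pH 7.4 at 37 °C for 30 min. Drug dissolved in HBSS was added to the apical or basolateral side, with an initial concentration of 1 × 10⁻⁴ M. Transport ran 120 min at 37 °C. Acceptor concentration was read by UV; Papp (nm/s) was computed from it. The ratio is B→A Papp over A→B Papp. Mean of three independent experiments, each in triplicate.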
(In general: Passage across Caco-2 layers is used to estimate intestinal permeability.)

Converted amounts (≈) assume the structure as drawn.

For orientation: kinetic solubility means the concentration staying in solution when a stock, usually in DMSO, is diluted into the medium. Turning to `COc1cc(C(=O)Nc2ccc(-c3cccnc3)cc2[N+](=O)[O-])cc(OC)c1OC`, the kinetic solubility at 0.5 h in data set [1] came to 10 µg/mL (≈ 24.4 µM).
The term IC50 denotes the midpoint of a concentration-inhibition curve. As for `COc1cc2c(cc1OC)CN(CC/C=C1\CCCc3c(OC)cccc31)CC2`, in data set [2], the IC50 is 1.02 µM.
As a reminder, the logD is lipophilicity at a set pH, counting ionised and neutral species. As to `COc1cc(C(=O)Nc2ccc(-c3cc(F)cc(F)c3)cn2)cc(OC)c1OC`, the logD in data set [3] was found to be 3.59. For the same compound, in data set [2], the IC50 is 1.3 µM. For the same compound, the “log K” value in data set [4] is recorded as 0.32.
Usually efflux ratio stands for the permeability from basolateral to apical divided by that in the opposite direction, in the common usage. Consider `COc1cc(OC)c(C(=O)Nc2ccc(-c3cc(F)cc(F)c3)cn2)cc1OC`, for which the logD in data set [3] amounted to 3.66. In addition, the “inhibition (INH)” value in data set [5] is on record as “Active”. Also, the IC50 in data set [2] is 0.97 µM. Also, in data set [4], the “log K” value turned out to be 0.47. Further, the outcome in data set [6] was Active. Moreover, the efflux ratio in data set [7] was 10.7.
On to `COc1cc(C(=O)Nc2ccc(-c3cccnc3)cn2)cc(OC)c1OC`, for which, in data set [3], the logD amounted to 2.39. Besides, the IC50 in data set [2] is 8.21 µM. Further, in data set [4], the “log K” value is -0.44.
As to `COc1cc(OC)c(C(=O)Nc2ccc(-c3cccnc3)cn2)cc1OC`, the logD in data set [3] stood at 3.03. For the same compound, in data set [2], the IC50 was 0.54 µM. In addition, in data set [4], the “log K” value was -0.12.
The compound `COc1cc(C(=O)Nc2ccc(-c3cccnc3)cc2F)cc(OC)c1OC` displayed a logD in data set [3] of 2.48. For the same compound, the “log K” value in data set [4] is listed as -0.36. Also, the solubility (kinetic) at 0.5 h in data set [1] is 25 µg/mL (≈ 65.4 µM).
For the compound `COc1cc(OC)c(C(=O)Nc2ccc(-c3cccnc3)cc2F)cc1OC`, the logD in data set [3] came out at 2.84. In addition, the “inhibition (INH)” value in data set [5] was “Active”. In addition, the IC50 in data set [2] was 0.2 µM. For the same compound, in data set [4], the “log K” value came to 0.24. Besides, the kinetic solubility at 0.5 h in data set [1] is 30 µg/mL (≈ 78.5 µM). Besides, the outcome in data set [6] was Active. Besides, the efflux ratio in data set [7] worked out at 14.
`COc1ccc(C(=O)Nc2ccc(-c3cccnc3)cc2F)c(OC)c1OC` returned a logD in data set [3] of 3.99. The “inhibition (INH)” value in data set [5] is given as “Active”. For the same compound, the IC50 in data set [2] was 0.67 µM. For the same compound, in data set [4], the “log K” value is on record as 0.37. This compound registered a solubility (kinetic) at 0.5 h in data set [1] of 45 µg/mL (≈ 118 µM). In addition, the result in data set [6] was Active. Also, the efflux ratio in data set [7] was 6.7.
For `COc1cc(OC)c(C(=O)Nc2ccc(-c3cccnc3)cc2F)c(OC)c1`, the logD in data set [3] worked out at 2.38. The IC50 in data set [2] is 2.93 µM. The “log K” value in data set [4] was -0.39. In data set [1], this compound returned a solubility (kinetic) at 0.5 h of 60 µg/mL (≈ 157 µM).
In data set [3], `COc1ccc(C(=O)Nc2ccc(-c3cccnc3)cc2F)cc1OC` returned a logD of 2.23. For the same compound, in data set [2], the IC50 was 8.92 µM. For the same compound, the “log K” value in data set [4] is on record as -0.45. In data set [1], the kinetic solubility at 0.5 h was determined as 18 µg/mL (≈ 51.1 µM).
In data set [3], `COc1cc(OC)cc(C(=O)Nc2ccc(-c3cccnc3)cc2F)c1` yielded a logD of 2.81. Besides, the concentration for half-maximal inhibition (IC50) in data set [2] is 3.3 µM. In data set [4], the “log K” value was -0.18. In data set [1], this compound returned a kinetic solubility at 0.5 h of 20 µg/mL (≈ 56.8 µM).
In the same order, the values of `COc1ccc(C(=O)Nc2ccc(-c3cccnc3)cc2F)cc1` are 2.9, 5.26 µM, -0.32 and 22 µg/mL (≈ 68.3 µM).
As to `O=C(Nc1ccc(-c2cccnc2)cc1F)c1ccccc1`, the logD in data set [3] stood at 2.83. In addition, the IC50 in data set [2] is 9.2 µM. The “log K” value in data set [4] is on record as -0.38. This compound also displayed a kinetic solubility at 0.5 h in data set [1] of 40 µg/mL (≈ 137 µM).
In the same order, the values of `O=C(Nc1ccc(-c2cccnc2)cc1F)c1cccnc1` are 1.97, 60.1 µM, -0.68 and 300 µg/mL (≈ 1020 µM).
For the compound `COc1cc(C(=O)Nc2ccc(-c3ccncc3)cc2F)cc(OC)c1OC`, in data set [3], the pH-dependent lipophilicity (logD) came to 2.75. For the same compound, the IC50 in data set [2] was 3.2 µM. In data set [4], the “log K” value was -0.31.
Consider `COc1cc(OC)c(C(=O)Nc2ccc(-c3ccncc3)cc2F)cc1OC`, for which the logD in data set [3] was 3.13. The “inhibition (INH)” value in data set [5] is “Active”. The IC50 in data set [2] was 0.31 µM. Moreover, in data set [4], the “log K” value turned out to be 0.31. The result in data set [6] was Active. Also, the efflux ratio in data set [7] amounted to 8.1.
In data set [3], `COc1ccc(-c2ccc(NC(=O)c3cc(OC)c(OC)cc3OC)c(F)c2)cc1` had a logD of 3.64. In addition, the IC50 in data set [2] was 1.23 µM. For the same compound, in data set [4], the “log K” value turned out to be 0.67.
As to `COc1ccc(S(=O)(=O)Nc2ccc(-c3cccnc3)cc2F)cc1OC`, the logD in data set [3] was 1.7. Also, in data set [2], the IC50 is 67.5 µM. Further, the “log K” value in data set [4] is reported as -0.88.
As to `COc1cc(C(=O)Nc2ccc(-c3cc(F)cc(F)c3)cc2N)cc(OC)c1OC`, the logD in data set [3] was 2.62. Moreover, the IC50 in data set [2] was 2.76 µM. Also, in data set [4], the “log K” value is -0.09.
Taken in the same sequence, the figures for `COc1cc(C(=O)Nc2ccc(-c3cc(F)cc(F)c3)cc2NC(=O)[C@@H](C)NC(C)=O)cc(OC)c1OC` were 2.31, 18.5 µM and -0.03.
As to `COc1cc(C(=O)N(C)c2ccc(-c3cccnc3)cc2F)cc(OC)c1OC`, the logD in data set [3] stood at 2.32. Moreover, the IC50 in data set [2] is 6.66 µM. Also, in data set [4], the “log K” value is recorded as -0.51.
Taken in the same sequence, the figures for `COc1cc(OC)c(C(=O)N(C)c2ccc(-c3cccnc3)cc2F)cc1OC` were 1.75, 21.6 µM and -0.59.
